The nature of data set [1]: Toxicity in BALB/c mouse infected with Trypanosoma cruzi MHOM/Pe/2011/Arequipa;DTU 5 bloodstream trypomastigote assessed as change in serum total bilirubin level in acute phase at 20 mg/kg/day, po administered for 5 consecutive days starting from day 8 post infection and measured on day 100 post infection by biochemical analysis relative to control. The settings on record: in vivo. In kind it is organism-based. The gist of the method: (§1)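 Female BALB/c mice (10–12 weeks, 14–20 g; groups of three) were infected i.p. with 5 × 10^5 Arequipa bloodstream trypomastigotes. Dosing was oral at 20 mg/kg/day for 5 days, from day 8 pi (acute) or day 70 pi (chronic), as a 2 mg/ml suspension in 5% DMSO/0.5% HPMC; controls received vehicle. Cyclophosphamide 200 mg/kg i.p. was given at day 80 pi. Serum was collected 2 days post-treatment and at necropsy by cardiac puncture and compared with infected untreated controls.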

Data set [2] can be described thus: Genotoxicity in Salmonella typhimurium TA1535 harboring pSK1002 assessed as survival at 0.001 mg/ml in absence of Sprague-Dawley rat liver S9 fraction metabolic activation by SOS/umu assay relative to control. In kind it is toxicity. The settings on record: salmonella enterica subsp. enterica serovar typhimurium, read-out: Survival. In short, it runs like this:
(§2)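 Salmonella typhimurium TA1535/pSK1002 was exposed to compounds at several concentrations with or without S9 mix, and bacterial survival % was measured. β-galactosidase induction was measured colorimetrically with ONPG substrate. Genotoxicity was counted where IF ≥ 2 at ≥80% survival; runs were valid if positive controls reached IF ≥ 2.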

Data set [3] in a line: Genotoxicity in Salmonella typhimurium TA1535 harboring pSK1002 assessed as survival at 0.016 mg/ml in presence of Sprague-Dawley rat liver S9 fraction metabolic activation by SOS/umu assay relative to control. In kind it is toxicity, subcellular. As to conditions: salmonella enterica subsp. enterica serovar typhimurium, read-out: Survival. The gist of the method:
(§3)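 Survival of S. typhimurium TA1535/pSK1002 exposed to a range of compound concentrations with or without S9 mix in 96-well format. Survival percentage measured as the cytotoxicity arm of the SOS/umu test. Concentrations with survival ≥80% are counted as non-cytotoxic.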

A short description of data set [4]: Toxicity in BALB/c mouse infected with Trypanosoma cruzi MHOM/Pe/2011/Arequipa;DTU 5 bloodstream trypomastigote assessed as change in serum alkaline phosphatase level in chronic phase at 20 mg/kg/day, po administered for 5 consecutive days starting from day 70 post infection and measured at day 76 post infection relative to control. In kind it is organism-based. The settings on record: in vivo. The gist of the method: as §1

The nature of data set [5]: Genotoxicity in Salmonella typhimurium TA1535 harboring pSK1002 assessed as survival at 0.25 mg/ml in absence of Sprague-Dawley rat liver S9 fraction metabolic activation after by SOS/umu assay relative to control. In kind it is toxicity. As to conditions: salmonella enterica subsp. enterica serovar typhimurium, read-out: Survival. The gist of the method: as §3
The nature of data set [6]: Genotoxicity in Salmonella typhimurium TA1535 harboring pSK1002 assessed as umu gene induction at 0.016 mg/ml in presence of Sprague-Dawley rat liver S9 fraction metabolic activation by SOS/umu assay relative to control. In kind it is toxicity, subcellular. As to conditions: salmonella enterica subsp. enterica serovar typhimurium, read-out: FC. In short, it runs like this: (§4)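 umu induction in S. typhimurium TA1535/pSK1002, with or without S9 mix, in 96-well format. β-galactosidase read colorimetrically with ONPG substrate. Output given as relative units and induction factor (IF). The run is valid if positive controls reach IF ≥2. A compound counts as genotoxic at IF ≥2 at a concentration giving ≥80% bacterial survival.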

Data set [7] is described as follows: Genotoxicity in Salmonella typhimurium TA1535 harboring pSK1002 assessed as umu gene induction at 0.125 mg/ml in presence of Sprague-Dawley rat liver S9 fraction metabolic activation by SOS/umu assay relative to control. In kind it is toxicity, subcellular. The settings on record: salmonella enterica subsp. enterica serovar typhimurium, read-out: FC. In short, it runs like this:
as §4

The nature of data set [8]: Genotoxicity in Salmonella typhimurium TA1535 harboring pSK1002 assessed as umu gene induction at 0.031 mg/ml in presence of Sprague-Dawley rat liver S9 fraction metabolic activation by SOS/umu assay relative to control. In kind it is toxicity, subcellular. As to conditions: salmonella enterica subsp. enterica serovar typhimurium, read-out: FC. In short, it runs like this:
as §4

Data set [9] is described as follows: Genotoxicity in Salmonella typhimurium TA1535 harboring pSK1002 assessed as umu gene induction at 0.063 mg/ml in absence of Sprague-Dawley rat liver S9 fraction metabolic activation by SOS/umu assay relative to control. In kind it is toxicity. The settings on record: salmonella enterica subsp. enterica serovar typhimurium, read-out: FC. In short, it runs like this:
as §4

Data set [10] in a line: Genotoxicity in Salmonella typhimurium TA1535 harboring pSK1002 assessed as umu gene induction at 0.25 mg/ml in presence of Sprague-Dawley rat liver S9 fraction metabolic activation by SOS/umu assay relative to control. In kind it is toxicity, subcellular. The settings on record: salmonella enterica subsp. enterica serovar typhimurium, read-out: FC. In short, it runs like this:
as §4

A short description of data set [11]: Toxicity in BALB/c mouse infected with Trypanosoma cruzi MHOM/Pe/2011/Arequipa;DTU 5 bloodstream trypomastigote assessed as decrease in serum total bilirubin level in chronic phase at 20 mg/kg/day administered for 5 consecutive days starting from […] post infection and measured after 2 days of treatment by biochemical analysis (reference value: 0.25 mg/dl ). Also noted: scale not given: the % may be the effect or the level left. In kind it is organism-based. As to conditions: in vivo, 48 h.

A short description of data set [12]: Genotoxicity in Salmonella typhimurium TA1535 harboring pSK1002 assessed as umu gene induction at 0.001 mg/ml in absence of Sprague-Dawley rat liver S9 fraction metabolic activation by SOS/umu assay relative to control. In kind it is toxicity. The settings on record: salmonella enterica subsp. enterica serovar typhimurium, read-out: FC. The gist of the method: as §4

Data set [13] in a line: Genotoxicity in Salmonella typhimurium TA1535 harboring pSK1002 assessed as survival at 0.002 mg/ml in absence of Sprague-Dawley rat liver S9 fraction metabolic activation by SOS/umu assay relative to control. The settings on record: salmonella enterica subsp. enterica serovar typhimurium, read-out: Survival. In kind it is toxicity. The gist of the method:
as §2

Data set [14] can be described thus: Genotoxicity in Salmonella typhimurium TA1535 harboring pSK1002 assessed as survival at 0.001 mg/ml in presence of Sprague-Dawley rat liver S9 fraction metabolic activation by SOS/umu assay relative to control. In kind it is toxicity, subcellular. As to conditions: salmonella enterica subsp. enterica serovar typhimurium, read-out: Survival. In short, it runs like this:
as §2

Data set [15] is described as follows: Genotoxicity in Salmonella typhimurium TA1535 harboring pSK1002 assessed as survival at 0.063 mg/ml in absence of Sprague-Dawley rat liver S9 fraction metabolic activation by SOS/umu assay relative to control. In kind it is toxicity. The settings on record: salmonella enterica subsp. enterica serovar typhimurium, read-out: Survival. In short, it runs like this: as §3

Data set [16] can be described thus: Genotoxicity in Salmonella typhimurium TA1535 harboring pSK1002 assessed as umu gene induction at 0.001 mg/ml in presence of Sprague-Dawley rat liver S9 fraction metabolic activation by SOS/umu assay relative to control. In kind it is toxicity, subcellular. The settings on record: salmonella enterica subsp. enterica serovar typhimurium, read-out: FC. The gist of the method:
as §4

The nature of data set [17]: Genotoxicity in Salmonella typhimurium TA1535 harboring pSK1002 assessed as umu gene induction at 1 mg/ml in absence of Sprague-Dawley rat liver S9 fraction metabolic activation by SOS/umu assay relative to control. In kind it is toxicity. The settings on record: salmonella enterica subsp. enterica serovar typhimurium, read-out: FC. In short, it runs like this:
as §4

The nature of data set [18]: Toxicity in BALB/c mouse infected with Trypanosoma cruzi MHOM/Pe/2011/Arequipa;DTU 5 bloodstream trypomastigote assessed as decrease in serum lactate dehydrogenase level in chronic phase at 20 mg/kg/day, po administered for 5 consecutive days starting from day 70 post infection measured on day 100 post infection relative to control. In kind it is organism-based. More on the design: scale not given: the % may be the effect or the level left. The settings on record: in vivo. In short, it runs like this: as §1

Data set [19] is described as follows: Toxicity in BALB/c mouse infected with Trypanosoma cruzi MHOM/Pe/2011/Arequipa;DTU 5 bloodstream trypomastigotes assessed as decrease in serum alkaline phosphatase level in chronic phase at 20 mg/kg/day, po administered for 5 consecutive days starting from day 70 post infection measured on day 100 post infection relative to control. In kind it is organism-based. More on the design: scale not given: the % may be the effect or the level left. As to conditions: in vivo. In short, it runs like this:
as §1

Data set [20] is described as follows: Toxicity in BALB/c mouse infected with Trypanosoma cruzi MHOM/Pe/2011/Arequipa;DTU 5 bloodstream trypomastigote assessed as change in serum aspartate aminotransferase level in chronic phase at 20 mg/kg/day, po administered for 5 consecutive days starting from day 70 post infection measured on day 100 post infection relative to control. In kind it is organism-based. The settings on record: in vivo. In short, it runs like this:
as §1

Bounds are passed on as bounds.

As to `O=C(CCN1CCN(c2ccc(Cl)cc2)CC1)c1ccc(O)cc1`, the Activity in data set [1] is recorded as more than 10%; in data set [4] it was more than 10%; in [11], “<= 10%”. Further, the viability at 0.001 mg/ml turned out to be 104% in [2] and 106% in [14]. Besides, the viability at 0.016 mg/ml in data set [3] is 106%. The viability at 0.25 mg/ml in [5] is 152%. Besides, the fold induction at 0.016 mg/ml in data set [6] was found to be 0.84. In data set [7], the fold induction at 0.125 mg/ml worked out at 0.84. Moreover, in data set [8], the fold induction at 0.031 mg/ml was found to be 0.83. Also, the fold induction at 0.063 mg/ml in data set [9] is 0.71. Also, the fold induction at 0.25 mg/ml in data set [10] was found to be 0.63. Moreover, the results for the fold induction at 0.001 mg/ml in [12] and in [16] were 0.83 and 0.76, respectively. Further, the viability at 0.002 mg/ml in [13] was 109%. For the same compound, the viability at 0.063 mg/ml in data set [15] worked out at 125%. Also, the fold induction at 1 mg/ml in [17] worked out at 0.12.
With `O=C(CCN1CCN(c2ccc(C(F)(F)F)cc2)CC1)c1ccc(O)cc1`, the viability at 0.001 mg/ml in [2] stood at 114%; in [14], 106%. In addition, the Activity result in data set [18] is given as “<= 30%”; in data set [19], “<= 30%”; in data set [20], more than 10%. Moreover, the viability at 0.016 mg/ml in data set [3] worked out at 110%. Besides, the viability at 0.25 mg/ml in [5] was determined as 149%. For the same compound, the fold induction at 0.016 mg/ml in data set [6] was determined as 0.79. Also, the fold induction at 0.125 mg/ml in data set [7] turned out to be 0.63. In addition, the fold induction at 0.031 mg/ml in data set [8] came to 0.87. For the same compound, the fold induction at 0.063 mg/ml in data set [9] is 0.67. For the same compound, the fold induction at 0.25 mg/ml in data set [10] was 0.63. The fold induction at 0.001 mg/ml is 0.91 in [12] and 0.82 in [16]. Moreover, in data set [13], the viability at 0.002 mg/ml was found to be 116%. In data set [15], the viability at 0.063 mg/ml was 117%. Besides, the fold induction at 1 mg/ml in [17] is 0.16.
`O=C(Cn1ccnc1[N+](=O)[O-])NCc1ccccc1` [BENZNIDAZOLE]: the Activity in data set [1] was more than 10%; in [18], “<= 10%”; in data set [4] it was more than 10%; in [19], “<= 10%”; in data set [11], “<= 10%”; in data set [20], more than 10%.

(Values after ChEMBL document CHEMBL4402517, “Rational modification of Mannich base-type derivatives as novel antichagasic compounds: Synthesis, in vitro and in vivo evaluation” (Bioorg Med Chem, 2019).)
